Bioassay records deposited in PubChem BioAssay by several laboratories.
The list is not random: actives were taken first. Their share in the collection is about 0.89%.
ABCB6 inh MLPCN: blocks the human ABCB6 transporter; Q9NP58; K562-ABCB6 porphyrin accumulation, flow cytometry, 1 h; hits give low values; fluorescence ratio to DMSO, % at 10 µM; 360,000 compounds, 0.19% hits; AID 602162;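 active = fluorescence ratio to DMSO below 75%, the collection mean minus 3 SD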;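 note: signal is porphyrin accumulated inside mitochondria; 100% equals median channel fluorescence of DMSO control wells; lower ratio means ABCB6 inhibition with less porphyrin fluorescence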
hiPSC survival: hiPSC single-cell survival enhancement. 360,000 compounds, 0.044% hits. ATPlite luminescence; 100% = ROCK inhibitor wells, 0% = DMSO. AID 602274. survival enhancement, % at 20 µM; in the data active = survival enhancement above about 18%;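 note: cells exposed to compounds for 16 hours before the ATP read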
Arrestin-AP2 inh: blocks beta-arrestin peptide binding to AP2 adaptin; FITC-arrestin peptide / GST-AP2 beads, flow cytometry; AP2 beta2 appendage carries R879A mutation; inhibition, % at 10 µM; 340,000 compounds, 0.31% hits; AID 504490;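 active = inhibition above a set limit, near 3 SD of compounds lacking own fluorescence, cut at about 54% in these data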;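 note: plate controls were DMSO wells for no effect and 5 µM unlabelled arrestin peptide for full effect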
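system = GST-tagged AP2 beta2-adaptin appendage (R879A) on 4 µm glutathione beads | reagent = FITC-labelled arrestin peptide probe, 50 nM final | schedule = compound with beads 12 min RT, then probe 1 h RT | signal = HyperCyt-sampled flow cytometry, FL1 channel, ex 488/em 535 nm | read-out = percent response from loss of bead-bound FITC fluorescence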
PG9 binder: binds the HIV-1 gp120 antibody PG9; 360,000 compounds, 0.43% hits; inhibition, % at 6.7 µM; TR-FRET gp120-PG9 antibody binding; in the data active = inhibition above about 8.5%
Arr AP2 CP1: blocks beta-arrestin peptide binding to human AP2 | shares compounds with Arrestin-AP2 inh | GST-AP2 beads, FITC arrestin peptide binding, flow cytometry; GST-fused beta2-adaptin appendage, R879A mutant | inhibition, % at 10 µM | 1,300 compounds, 2% hits;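 active = inhibition above a set limit, roughly 3 SD of non-fluorescent compound noise, cut at about 38% in these data; inactive = inhibition at or below that limit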;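 note: loss of bead fluorescence from 50 nM FITC arrestin peptide bound to appendage; 0% = negative control wells and 100% = excess unlabelled arrestin peptide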
GST GSH counter: GST-GSH bead binding interference, counter-screen; 1,300 compounds, 2% hits; GST-fluorescein binding to GSH beads, fluorescence; AID 588338; shares compounds with Arrestin-AP2 inh; inhibition, % at 10 µM;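 active = inhibition above 50%, about 3 SD of the inhibition seen with non-fluorescent compounds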;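 note: fluorescein maleimide labelled GST captured on 4 micron glutathione beads; higher means more loss of bead fluorescence from quenching or blocked binding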
* hit, by the source's call.

CN1CCCCC(NC(=O)c2cccc(C(F)(F)F)c2)C1=O (stereo not given) was read as PG9 binder -1.3.
Screening N#Cc1cn(CCOc2ccc(F)cc2)c2ccccc12 returned ABCB6 inh MLPCN 92.0, hiPSC survival -2.7, Arrestin-AP2 inh 56.7*, PG9 binder 1.1, Arr AP2 CP1 8.1 and GST GSH counter -9.3.
`CC1CCCN(c2cccc3c2S(=O)(=O)N(Cc2cccc(F)c2)[C@@H](C)[C@H](c2ccccc2)O3)C1` (stereo not given in full) gave PG9 binder -0.1.
Screening CC(C)CC(=O)c1c(O)cc(O)c2c1OC1=C(C(=O)C(C)(C)C(=O)C1(C)C)C2CC(C)C (stereo not given) returned PG9 binder -1.1.
For O=C(NN1C(=O)c2ccccc2NC1c1ccoc1)c1ccc([N+](=O)[O-])cc1 (stereo not given) the results were ABCB6 inh MLPCN 100.0, hiPSC survival 0.4, Arrestin-AP2 inh 57.3*, PG9 binder -1.4, Arr AP2 CP1 -0.3 and GST GSH counter -8.2.
For CN(C)C(=O)N1CCN(C(=O)[C@H]2O[C@@H](n3ccc(N)nc3=O)[C@H](O)[C@@H]2O)CC1 the results were PG9 binder -2.2.
CN1OC[C@@H]2CN(C(=S)Nc3cc(C(F)(F)F)cc(C(F)(F)F)c3)[C@H](c3ccccc3Br)C[C@@H]21 was read as PG9 binder -0.3.
COc1ccccc1Cn1c(=S)[nH]c2ccc(Br)cc2c1=O was read as ABCB6 inh MLPCN 96.0, hiPSC survival 0.3, Arrestin-AP2 inh 6.0 and PG9 binder -2.5.
S=C(SCc1nc(-c2ccc(Cl)cc2)no1)N1CCSCC1 was read as PG9 binder 0.5.
`CCOc1ncccc1C(=O)OCC(=O)c1c(N)n(C)c(=O)n(C)c1=O` gave ABCB6 inh MLPCN 187.0, hiPSC survival 4.0, Arrestin-AP2 inh 4.7, PG9 binder -5.4, Arr AP2 CP1 -8.1 and GST GSH counter 0.1.
CCCCN(C)C(=O)c1cccc(OC2CCN(CC(C)(C)C)CC2)c1 was read as ABCB6 inh MLPCN 100.0, hiPSC survival -0.6, Arrestin-AP2 inh -6.0 and PG9 binder -0.1.
CCCN1CCCCC(NC(=O)c2ccc(F)c(F)c2)C1=O (stereo not given) was read as PG9 binder -2.0.
O=C(OCC(=O)N1CCN(c2ccccc2)CC1)c1ccccn1 was read as ABCB6 inh MLPCN 100.0, hiPSC survival -2.9, Arrestin-AP2 inh -4.5 and PG9 binder 1.6.
Screening O=C(NCC1(N2CCCCC2)CCCCC1)c1cccc(S(=O)(=O)Nc2ccc(F)cc2)c1 returned ABCB6 inh MLPCN 95.0, hiPSC survival -0.2, Arrestin-AP2 inh 11.1, PG9 binder -0.4, Arr AP2 CP1 -5.8 and GST GSH counter -3.7.
Screening COC(=O)[C@]12C[C@H](CC(=O)NCc3cccc(C(F)(F)F)c3)C(=O)N(Cc3ccc4c(c3)OCO4)C1=C[C@H](C(C)(C)C)O[C@@H]2C returned PG9 binder -0.1.
Screening COc1ccc(C)cc1NC(=O)Nc1cnccn1 returned ABCB6 inh MLPCN 100.0, hiPSC survival -0.9, Arrestin-AP2 inh -9.3, PG9 binder -1.0, Arr AP2 CP1 2.5 and GST GSH counter 0.4.
`C=CCN1CC(COCc2ccccc2)OCCS1(=O)=O` (stereo not given) gave PG9 binder 0.7.
For Cc1cc(=O)[nH]c(-c2cccnc2)n1 the results were ABCB6 inh MLPCN 103.0, hiPSC survival -1.2, Arrestin-AP2 inh 62.6*, PG9 binder -1.1, Arr AP2 CP1 -2.7 and GST GSH counter -6.0.
For CCCNS(=O)(=O)c1ccc(CCC(=O)NCc2ccc3c(c2)OCO3)cc1 the results were ABCB6 inh MLPCN 106.0, hiPSC survival -3.0, Arrestin-AP2 inh 5.9 and PG9 binder 0.5.
For COc1ccc(Cl)cc1NC(=O)CC(C)=O the results were ABCB6 inh MLPCN 89.0, hiPSC survival -0.9, Arrestin-AP2 inh 5.1, PG9 binder -0.4, Arr AP2 CP1 3.1 and GST GSH counter -7.9.
`O=C(N[C@@H](Cc1cccnc1)C(=O)N1CCC[C@H]1C(=O)NCCc1ccccc1Cl)c1cccs1` gave PG9 binder -1.1.
Cc1ccccc1CN1[C@@H](C)[C@H](c2ccccc2)Oc2cccc(N3CCCC3)c2S1(=O)=O was read as PG9 binder -0.5.
`COCc1[nH]nc2c1C(c1ccc(F)cc1)NC2=O` (stereo not given) gave PG9 binder -0.9.
CC(=O)Nc1cccc(-c2csc(N)n2)c1 was read as ABCB6 inh MLPCN 101.0, hiPSC survival -1.3, Arrestin-AP2 inh 54.9*, PG9 binder -1.1, Arr AP2 CP1 2.2 and GST GSH counter -0.8.
For CC(OC(=O)c1ccncc1)C(=O)Nc1cccc(Cl)c1 (stereo not given) the results were ABCB6 inh MLPCN 112.0, hiPSC survival 4.9, Arrestin-AP2 inh 80.5*, PG9 binder -1.0, Arr AP2 CP1 5.6 and GST GSH counter -4.8.
For COCCN(C(=O)CCCC(=O)Nc1ccccn1)C(C(=O)NC1CCCCC1)c1ccc(C)cc1 (stereo not given) the results were ABCB6 inh MLPCN 103.0, hiPSC survival 0.0, Arrestin-AP2 inh 100.5*, PG9 binder 0.3, Arr AP2 CP1 -12.6 and GST GSH counter -4.0.
`Nc1[nH]c(=O)ncc1-c1ccc([N+](=O)[O-])cc1` gave PG9 binder -0.9.
`Cc1cc(Cl)ccc1NC(=O)CCC(=O)N/N=C/c1cc([N+](=O)[O-])ccc1O` gave ABCB6 inh MLPCN 94.0, hiPSC survival -0.3, Arrestin-AP2 inh 105.4*, PG9 binder -3.3, Arr AP2 CP1 -0.8 and GST GSH counter 3.2.
Nc1ncnc2c1ncn2[C@@H]1O[C@H](C(=O)N[C@@H](CCc2ccccc2)C(=O)N2CCN(CC(=O)N3CCCC3)CC2)[C@@H](O)[C@H]1O was read as PG9 binder -1.7.
For O=C(CCCn1c(=O)[nH]c2ccsc2c1=O)Nc1ccc(F)cc1 the results were ABCB6 inh MLPCN 93.0, hiPSC survival -0.7 and Arrestin-AP2 inh -1.3.
